# From PubChem
# In the library only some 1.4% were active in any assay of this set; here they are far more common.
# STAT1 inh = inhibitors of IFN-gamma induced STAT1 signaling. inhibition, % at 5.5 µM. NIH 3T3 STAT1-luciferase reporter, luminescence. 0.35% of 200,000 active;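 active means inhibition above a set limit, the mean inhibition across all tested compounds plus 3 SD, cut at about 34% in these data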;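 further: 0% = IFN-gamma with DMSO and 100% = IFN-gamma with 300 µM nifuroxazide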
# PERK inhibitor = human PERK inhibition, primary cell-based screen. Q9NZJ5. CHO PERK-DD fusion, SEAP luminescence translation reporter. inhibition, % at 5.6 µM. 0.17% of 220,000 active;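 active means inhibition above the mean inhibition of all tested compounds plus 3 SD, set separately per screening campaign, cut at about 2.9% in these data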;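 further: PERK kinase domain activated by AP20187 dimerizer at 100 nM; 0% = DMSO with dimerizer and 100% = rapamycin at 8.4 µM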
# Target sequence (Q9NZJ5 whole entry, looked up, the tested form may be a part): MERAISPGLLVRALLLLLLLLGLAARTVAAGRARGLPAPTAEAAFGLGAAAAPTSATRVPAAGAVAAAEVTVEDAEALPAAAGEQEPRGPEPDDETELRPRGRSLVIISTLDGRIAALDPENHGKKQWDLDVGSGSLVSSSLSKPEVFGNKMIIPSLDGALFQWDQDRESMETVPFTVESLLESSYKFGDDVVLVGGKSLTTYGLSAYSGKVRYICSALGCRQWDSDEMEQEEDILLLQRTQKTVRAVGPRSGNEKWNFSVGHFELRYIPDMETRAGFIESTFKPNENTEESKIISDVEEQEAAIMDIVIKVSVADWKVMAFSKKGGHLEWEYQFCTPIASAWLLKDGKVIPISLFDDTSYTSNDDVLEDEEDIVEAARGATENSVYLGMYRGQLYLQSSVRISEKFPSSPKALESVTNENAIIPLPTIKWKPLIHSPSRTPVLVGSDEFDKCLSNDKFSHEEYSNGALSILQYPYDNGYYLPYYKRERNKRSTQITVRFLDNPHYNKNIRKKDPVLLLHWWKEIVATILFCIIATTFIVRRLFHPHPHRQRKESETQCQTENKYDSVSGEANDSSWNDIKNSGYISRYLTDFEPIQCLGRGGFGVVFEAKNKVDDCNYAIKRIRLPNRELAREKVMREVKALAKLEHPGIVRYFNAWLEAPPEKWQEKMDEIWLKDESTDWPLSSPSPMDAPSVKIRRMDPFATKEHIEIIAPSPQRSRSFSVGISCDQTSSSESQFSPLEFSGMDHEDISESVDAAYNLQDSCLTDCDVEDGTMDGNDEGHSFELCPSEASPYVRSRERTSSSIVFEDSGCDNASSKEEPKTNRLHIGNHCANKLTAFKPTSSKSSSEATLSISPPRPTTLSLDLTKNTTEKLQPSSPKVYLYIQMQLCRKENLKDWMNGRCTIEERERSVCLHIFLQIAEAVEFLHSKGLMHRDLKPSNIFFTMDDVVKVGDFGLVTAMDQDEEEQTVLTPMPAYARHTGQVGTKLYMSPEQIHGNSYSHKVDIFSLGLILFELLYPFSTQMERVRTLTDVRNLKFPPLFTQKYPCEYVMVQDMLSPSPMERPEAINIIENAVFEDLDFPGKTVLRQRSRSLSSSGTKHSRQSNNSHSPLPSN
# Platelet DG rel = platelet dense granule release activity | inhibition, %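 (compounds screened at 7.5 µM in platelet-rich plasma)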 | AID 1663 | 0.22% of 300,000 active | human platelet-rich plasma, SFLLRN dense granule ATP release, luminescence;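 active means mean replicate score, as percent of positive control, at or above 50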
# STAT3 inh = inhibitors of IL-6 induced STAT3 signaling | U3A cells, IL-6 STAT3-luciferase reporter, luminescence; host cell line lacks STAT1 | 0.89% of 190,000 active | inhibition, % at 5.5 µM;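 active means inhibition above the mean inhibition across all screened compounds plus 3 SD, cut at about 44% in these data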;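 further: 0% = DMSO only wells and 100% = 100 µM nifuroxazide control wells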
# STAT3 act-1 = STAT3 signaling activation; activation (% of control), % at 5.6 µM; U3A cells, IL-6 STAT3-luciferase reporter, luminescence; 100% = signal with IL-6 EC80 alone; 0.91% of 190,000 active;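 active means activation above the screen-wide mean of compound activation plus 3 SD, cut at about 130% in these data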;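 further: 0% = background luminescence of wells with medium and substrate only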
#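 Material: STAT3-luciferase reporter U3A cells. Controls: IL-6-treated wells, 100% activation. Read-out: % activation versus median of IL-6-stimulated wells. Probe or stimulus: IL-6 stimulus at 33 ng/mL final. Timing: compound 1 h, then IL-6 6 h at 37 °C. Signal: reporter luminescence signal.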
# STAT3 act-2 = STAT3 activation, confirmation assay. AID 1267. potentiation (% of control), % at 5.7 µM. shares compounds with STAT3 act-1. U3A STAT3-luciferase reporter, IL-6 potentiation, luminescence; U3A cells lack STAT1; 100 means same as IL-6 alone. 64% of 1,200 active;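 active means percent activation of the STAT3 luciferase reporter above a set limit taken from the earlier primary screen, cut at about 130% in these data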;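 further: 0% = background signal of medium plus substrate and 100% = median of IL-6 with DMSO wells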
# NFkB act 2 = NF-kappaB activation in STAT3 activator counter-screen | shares compounds with STAT3 act-1 | human cells, NF-kappaB reporter activation | activation (% of control), % at 5.7 µM | 11% of 1,200 active; in the data active means activation above about 120%;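 further: reporter induced by TNF-alpha stimulation; 100% = median of stimulated DMSO wells and 0% = no signal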
# STAT1 act STAT3c = activates STAT1, counter-screen to STAT3 activators; NIH 3T3 STAT1-luciferase reporter, IFN-gamma, luminescence; activation (% of control), % at 5.7 µM; 13% of 1,200 active; AID 1318; shares compounds with STAT3 act-1;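 active means activation above the solvent-only control well mean plus 3 SD, set per screening run, cut at about 120% in these data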;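 further: 100% = IFN-gamma with DMSO median signal so 100% means no change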
# Starred values were filed as active, the others as inactive; i = inactive; / = no result shown; + = active, no number.
SMILES,STAT1 inh,PERK inhibitor,Platelet DG rel,STAT3 inh,STAT3 act-1,STAT3 act-2,NFkB act 2,STAT1 act STAT3c
CCCCCC(=O)Nc1nc(C)c(-c2csc(Nc3ccc(Cl)cc3)n2)s1,14.5,-0.3,8.9,-60.0,148.3*,130.2,104.1,97.9
COc1ccc(C(=S)N2CCOCC2)cc1OS(=O)(=O)c1ccc(Br)cc1,/,/,-1.7,/,/,/,/,/
COc1ccc(C2CC3(CC(C)(C)NC(=S)N3)Oc3cc(O)cc(C)c32)cc1OC (stereo not drawn),-4.2,0.8,4.6,i,+,692.9*,118.4,121.4*
CSc1nsc(SCC(=O)Nc2ccc(C(N)=O)cc2)n1,/,/,8.3,/,/,/,/,/
CC1CN(c2ccc(Cl)cc2[N+](=O)[O-])CCN1S(C)(=O)=O (stereo not drawn),-4.8,1.9,-3.4,6.7,96.2,/,/,/
COc1cc2c(cc1OC)C(c1ccccc1)CC2=O (stereo not drawn),/,0.5,-13.9,/,/,/,/,/
COC(=O)c1ccc2nc(NC(=O)C(C)C)sc2c1,-36.7,-0.3,11.5,32.5,75.5,/,/,/
O=C(Nc1nccs1)C1Cc2ccccc2CN1S(=O)(=O)c1ccc(F)cc1 (stereo not drawn),-25.4,-0.1,-2.1,-43.8,138.3*,127.6,126.1*,148.3*
Cn1c(=O)c(/C=C/c2ccc(F)cc2)nc2ccccc21,-23.6,-1.4,-18.0,-51.2,152.3*,176.9*,119.8,128.6*
O=C1N(Cc2ccccc2)c2ccc(Cl)cc2C12OCCO2,/,/,-1.5,/,/,/,/,/
COc1cc2c(cc1NC(=O)C(C)OC(=O)c1ccc(S(=O)(=O)Nc3ccccc3Cl)cc1)oc1ccccc12 (stereo not drawn),-3.8,0.6,-14.4,-40.7,140.9*,128.2,106.5,103.8
Brc1ccccc1C1=Nn2c(nnc2-c2ccccc2)SC1,4.8,-0.6,5.9,-38.0,136.7*,140.3*,100.5,91.5
NC(=O)C1CCN(C(=O)NC2CC(=O)N(c3ccc4c(c3)OCCO4)C2)CC1 (stereo not drawn),/,/,-7.7,/,/,/,/,/
CCOc1cc(N2CCOCC2)c(OCC)cc1NC(=O)COc1ncnc2ccccc12,-6.0,-1.2,-0.7,-50.3,151.2*,154.4*,107.1,104.2
Cc1ccc(-n2nc(C)cc2NC(=O)c2ccc(C)s2)cc1,-0.2,-0.2,3.1,-37.0,135.9*,113.8,102.0,97.0
Clc1ccc(/C=N/Nc2nnc(-c3ncc[nH]3)c3ccccc23)cc1,-15.4,-0.2,7.6,-16.9,116.0,/,/,/
O=C(Nc1cccc(S(=O)(=O)NC2=NCCC2)c1)c1cc(Cl)ccc1[N+](=O)[O-],/,/,1.8,/,/,/,/,/
O=C(O)CCCC(=O)Nc1ccc(OCc2nc3ccccc3s2)cc1,-17.5,0.0,-2.3,-36.5,136.2*,126.3,104.3,119.2
O=C(CSc1nnc(CNc2ccc(Cl)cc2)o1)Nc1nc2c(s1)CCCC2,0.6,0.5,-2.9,5.8,100.5,/,/,/
Cc1ccc(Cl)cc1N1CCN(C(=O)Cc2c(C(=O)O)[nH]c3ccccc23)CC1,8.3,0.3,10.1,-45.0,138.1*,123.1,105.9,92.7
CCCc1c(C)nc(N2CCN(c3ccccc3OC)CC2)[nH]c1=O,/,/,-2.8,/,/,/,/,/
COc1ccccc1-c1nnc2n1N=C(c1ccc(O)c(O)c1)CS2,2.7,0.8,1.7,-38.1,136.1*,126.8,160.2*,125.2*
O=C(O)CC/C(=C\c1cc([N+](=O)[O-])ccc1Cl)c1nc2ccccc2s1,14.9,1.4,4.9,-46.1,141.6*,146.8*,103.2,91.9
Clc1cccc(/C=N/Nc2nnc(Cl)c3ccccc23)c1,-0.4,0.8,-8.4,-39.3,140.4*,127.9,112.6,117.3
CCOC(=O)c1cc2ccc3ccccc3c2oc1=O,/,/,8.8,/,/,/,/,/
SMILES,STAT1 inh,PERK inhibitor,Platelet DG rel,STAT3 inh,STAT3 act-1,STAT3 act-2,NFkB act 2,STAT1 act STAT3c
CCCCCCC(=O)Nc1nc(C)c(-c2csc(Nc3ccc(Cl)cc3)n2)s1,20.2,-0.8,0.1,-34.6,136.0*,126.1,108.1,93.6
COC(/C=C/Nc1ccc(Br)cc1)=C(C#N)C#N,1.0,0.0,7.7,-15.7,120.2,/,/,/
COc1ccc(/C(N)=N/OC(=O)c2cccc([N+](=O)[O-])c2)cc1,-3.1,0.2,18.8,-37.1,127.4,/,/,/
Cc1cc(C)c2c(N)c(-c3nc4ccccc4[nH]3)sc2n1,-15.6,-0.1,-0.9,-76.1,171.0*,182.4*,116.7,110.6
CCc1cc(CN2CCOCC2)c(NC(=O)c2ccccc2)s1,-5.4,0.0,1.2,-46.2,139.4*,143.1*,107.1,109.8
CCCCN1C(=O)c2cccc3cc(O)cc(c23)C1=O,/,/,8.6,/,/,/,/,/
CCOC(=O)c1[nH]c2ccccc2c1NC(=S)Nc1ccccc1,0.1,0.5,-16.9,-66.0,156.6*,163.0*,108.0,89.4
NC(=O)c1c(/N=C/c2cccnc2)sc2c1CCCC2,/,-1.1,-1.7,/,/,/,/,/
Cc1ccc(C(=O)N2CCN(c3ccc(N4CCOCC4)nn3)CC2)cc1C,/,/,-20.1,/,/,/,/,/
CN1c2ccccc2C(C)(C)C12C=Nc1c(ccc3ccccc13)O2 (stereo not drawn),13.4,0.6,4.9,-77.8,165.8*,150.1*,115.0,107.5
CC(C)C1N=C(c2ccc3c(c2)OCO3)CC(c2ccccc2O)N1 (stereo not drawn),11.5,0.0,-3.1,-36.9,137.7*,126.4,108.3,90.0
COc1ccc(S(=O)(=O)N2CCCCCC2)cc1C(=O)N(C)Cc1ccc(Cl)cc1Cl,/,/,-7.5,/,/,/,/,/
COc1cc(NC(=O)c2cc(C(C)C)on2)c(OC)cc1Cl,0.4,-0.3,18.1,-68.9,167.9*,151.9*,97.0,104.1
COc1ccc(OC)c(Nc2nc(-c3cccs3)cs2)c1,-11.1,-0.1,3.5,-52.8,146.5*,121.1,112.4,102.8
Cc1ccccc1C1c2[nH]c3ccccc3c2CCN1C(=O)c1ccc(=O)n(C)n1 (stereo not drawn),9.6,0.3,6.2,-65.5,162.9*,168.8*,103.3,97.6
COC(=O)c1cc2c(s1)-c1cc(F)ccc1OC2,/,1.0,4.9,/,/,/,/,/
C/C(=N/NC(=O)c1ccccc1)c1ccc(NC(=O)C(F)(F)F)cc1,-11.5,0.4,1.3,7.2,98.0,/,/,/
O=c1c2ccccc2nc(SCc2nc3ccccc3s2)n1CCCO,-29.5,-0.2,-34.7,-34.8,137.1*,151.4*,120.8*,151.2*
COc1cccc(-c2nc(NC(C)(C)C)c3ccccc3n2)c1O,5.1,0.1,-2.4,-45.5,143.3*,129.3,105.6,102.5
Cc1nc(SCC(=O)NCC2CCCO2)[nH]c(=O)c1C (stereo not drawn),/,/,-22.3,/,/,/,/,/
